Sampled rows, rich in hits. Any-hit rate of the full collection: about 3.6%.
Yeast lifespan up – yeast lifespan extension; S. cerevisiae growth with nicotinamide, OD615; deaD strain in restrictive glucose medium; inhibition of the nicotinamide effect, % at 10 µM; 130,000 compounds, 0.68% hits;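 active means inhibition above a set limit, placed 3 SD over the median of all compounds, cut at about 26% in these data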;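 further: 0% = nicotinamide-treated wells and 100% = cells grown without nicotinamide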
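Assay system: engineered S. cerevisiae DeaD replicative-lifespan strain, galactose-grown log-phase cells; medium: restrictive CSMM-D dextrose medium; also added: nicotinamide, 1.5 mM, co-present with compound; schedule: 48 h compound exposure at 30 °C, humidified; detection: absorbance at 615 nm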
Measles CPE – protection of cells from measles virus. Measles virus-infected cells, CPE protection, absorbance. protection (pct of control), % at 4 µM. 140,000 compounds, 1.5% hits. AID 841; in the data active means protection mostly above about 24%, no sharp cut-off; inactive means mostly below about 26%
BB579 growth dn – reduces growth of yeast BB579 in restrictive medium | S. cerevisiae BB579 growth, OD615, 48 h | 140,000 compounds, 0.51% hits | AID 804 | inhibition, % at 10 µM;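 active means inhibition above a set limit, 3 SD over the mean compound inhibition, cut at about 44% in these data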
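controls = amphotericin B 10 µg/mL, positive | assay system = DeaD yeast strain BB579 | schedule = 48 h compound exposure at 30 °C after 4 h preincubation | detection = OD615 turbidity measurement | medium = restrictive CSMM-D medium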
RAM inhibit – inhibitors of the yeast RAM network; S. cerevisiae dse1pr::URA3 reporter, 5-FOA growth OD615, 2 d; analog-sensitive cbk1-as2 kinase mutant strain; inhibition, % at 50 µM; 190,000 compounds, 1.8% hits; AID 868;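 active means inhibition above a set limit, 3 SD over mean compound inhibition, cut at about 8.4% in these data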;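 further: 0% = DMSO-only wells with no growth and 100% = 10 µM 1-NA-PP1 full growth; inhibition rescues growth on 5-FOA so higher OD means more RAM inhibition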
An asterisk follows results filed as active; / = not tested or not shown.

SMILES | Yeast lifespan up | Measles CPE | BB579 growth dn | RAM inhibit
CON1C(=O)C(=O)N(OC)C2CCCCCC21 (configuration not stated) | -1 | 45* | -26 | 0
C=CCN1C(C(=O)c2ccccc2)=C(OC(=O)COc2ccccc2)c2ccccc2S1(=O)=O | -2 | 2 | 90* | 6
CC(=O)N1c2ccccc2N(Cc2ccc(C)cc2C)C(=O)C1(C)C | -9 | 8 | -6 | 0
COc1ccc(NS(=O)(=O)c2ccc(NS(C)(=O)=O)cc2)cc1 | -10 | 4 | -33 | 1
Cc1nnc(C)n1/N=C/c1cc(Br)cc(Br)c1O | -31 | 3 | 100* | -1
COc1ccc(/C=c2/sc3n(c2=O)C(c2ccccc2OC)C2=C(N=3)c3ccccc3CC2)cc1O (configuration not stated) | -12 | 5 | -33 | 9.5*
O=C(CCCC(=O)OCC(F)(F)C(F)F)Nc1ccc(NC(=O)CCCC(=O)OCC(F)(F)C(F)F)cc1 | -6 | 42* | -41 | 2
COc1cc(NC(=S)NC(=O)C(C)C)ccc1NC(=O)c1cc2ccccc2o1 | / | / | / | 9.5*
O=C(/C=C/c1cccs1)N1CCN(c2ccccc2)CC1 | / | / | / | 2
CCN=c1scc(-c2ccccc2)n1/N=C/c1ccccn1 | -8 | 62* | -14 | 1
Cn1ncc2c(Nc3ccccc3Br)ncnc21 | -17 | / | -55 | 0
COC(=O)C1=C(N)c2c(F)cccc2C1(C#N)c1ccc(F)cc1 (configuration not stated) | -1 | 6 | -27 | 1
Cc1c(NC(=O)CSc2nc3c(cnn3-c3ccccc3)c(=O)[nH]2)c(=O)n(-c2ccccc2)n1C | 5 | 7 | -28 | 11*
COc1ccc(-c2nnc(SCC(=O)Nc3ccc(C)cc3)n2C)cc1 | -7 | 3 | -37 | 2
CCc1ccc(S(=O)(=O)NCCc2csc(-c3ccccc3)n2)s1 | 35 | 14 | -18 | 8.5*
CCCCN(C)S(=O)(=O)c1cc(Br)cc2c1N(C(=O)C1CC1)CC2 | 14 | 14 | -28 | 9.2*
Cc1ccc(/C=C/C(=O)c2cc(Br)ccc2OC(=O)c2ccco2)cc1 | -7 | 10 | -41 | 11*
CN1CCN(CC(=O)Nc2ccc(Cl)cc2Cl)CC1 | 40* | 5 | -25 | 1
COc1ccc2[nH]c(=O)c(CN(Cc3cccs3)C(=S)Nc3cccc(C)c3)cc2c1 | 0 | 18 | 7 | 10*
CCCCC1C(=O)CC[C@H]2[C@@H]1CC(=O)[C@@H]2C/C=C\CCCC(=O)O (some centres not stated) | 50* | 10 | -40 | 1
O=C(CN1CCN(C(=O)c2ccco2)CC1)Nc1cc(Cl)ccc1Cl | -19 | 69* | -17 | 1
Cc1ccc(/C=C2/SC(=S)N(CC(=O)Nc3ncc(Cc4ccc(C)cc4)s3)C2=O)cc1 | -10 | 5 | -48 | 11*
CC(=O)NC1C(=O)N=C(SCC(=O)NC2CCCCC2)NC1=O (configuration not stated) | -3 | 4 | 48* | 2
CC(C)CC(=O)/C(=C\c1ccc(Cl)cc1Cl)n1cncn1 | -3 | 1 | 61* | -1
CCOC(=O)c1cnc(SC)nc1Oc1cccc(NC(=O)c2cccc(Cl)c2Cl)c1 | 0 | 7 | -75 | 9.4*
SMILES | Yeast lifespan up | Measles CPE | BB579 growth dn | RAM inhibit
Cc1cc(C)c(C)c(S(=O)(=O)N[C@@H](C)C(=O)OCC(N)=O)c1C | / | / | / | -1
c1ccc(-c2ccc(OCCCn3cncn3)cc2)cc1 | -18 | 11 | 80* | -1
COc1ccc(Cn2nnnc2C(c2cccs2)N2CCOCC2)cc1 (configuration not stated) | 2 | 11 | -2 | 1
CCCCSc1nc2c(cc1C#N)CCC2 | -16 | 0 | -13 | 4
COc1ccc(/C=N/N2CCN(C)CC2)cc1O | -4 | 28* | -14 | 0
O=C(Nc1ccncc1)c1cc(F)cc(F)c1 | -14 | 9 | 2 | 1
Cc1ccccc1C(=O)Oc1ccc(Sc2ccc(O)cc2)cc1 | -14 | 19 | -80 | 11*
COc1ccc(CN2CCN(CCc3ccccc3)C(CCO)C2)c(O)c1 (configuration not stated) | / | / | / | 1
Cc1cc(N/N=C/c2ccc(Cl)cc2Cl)nc(NCc2ccccc2)n1 | -14 | 9 | 99* | -1
CCC(NC(=O)c1ccc([N+](=O)[O-])cc1[N+](=O)[O-])c1ccccc1 (configuration not stated) | 2 | 5 | -28 | 3
CCn1nnnc1SCC(=O)N1c2ccccc2Sc2ccccc21 | / | 28* | 1 | 0
COc1ccc(CCNC(=O)CN(C)S(=O)(=O)c2cccs2)cc1OC | -9 | 36* | -3 | 2
Cn1cnnc1SC1c2cccc3cccc(c23)C1NS(=O)(=O)c1ccccc1 (configuration not stated) | 2 | 15 | -35 | 3
O=C(CSc1ncnc2sc3c(c12)CCCC3)c1ccco1 | -10 | 46* | -41 | 0
Cc1c(N=C2SCC(=O)N2/N=C/c2ccccc2)c(=O)n(-c2ccccc2)n1C | 1 | 7 | -12 | 0
CCOc1cc(S(=O)(=O)NCCc2ccccc2C)c(OCC)cc1-n1cnnn1 | -6 | 23 | -52 | 4
O=c1c2c3c(sc2nc2n1CCC2)CCCCC3 | / | / | / | -2
O=C(O)C(Cc1ccccc1)N1C(=O)/C(=C/c2cccc3ccccc23)SC1=S (configuration not stated) | -2 | 14 | -13 | 6
COc1ccc(OC)c(-c2csc(NC(=O)Cc3cccs3)n2)c1 | / | / | / | 8.6*
CC(C)(C)c1[nH]nc2c1C(c1ccc(OC(=O)c3ccco3)cc1)C(C#N)=C(N)O2 (configuration not stated) | -3 | 3 | -84 | 10*
CCN(CC)CCCN(Cc1cc2cc3c(cc2[nH]c1=O)OCO3)C(=S)Nc1ccc(OC)cc1 | / | / | / | 4
Cc1cccc(N2C(=O)/C(=C\c3ccc(OC(F)F)cc3)c3ccccc3C2=O)c1 | 47* | 15 | -27 | 5
CC(=O)NC1(c2ccccc2)CCN(CC(=O)N2CCC(C)CC2)CC1 | / | / | / | 0
CCCSc1nc(C)c(-c2csc(C(C#N)=C3CCCC3)n2)cc1C#N | -21 | 4 | -32 | 8.9*
COc1ccnc(Oc2ccc(F)cc2)c1C#N | / | / | / | 3
SMILES | Yeast lifespan up | Measles CPE | BB579 growth dn | RAM inhibit
Cc1cccc2nc(-c3cccnc3)c(Nc3ccccc3)n12 | / | / | / | 1
COc1cc(CNc2ncn[nH]2)ccc1OCc1cccc(C)c1 | / | / | / | 3
O=C(O)CSc1nnc(-c2ccc3c(c2)OCO3)o1 | -9 | 4 | -20 | 1
CCOc1ccc(C(C)=O)cc1Cn1nc(C(=O)O)c2ccccc2c1=O | -6 | 50* | -42 | 3
NC(=O)C1(N2CCCCC2)CCN(C(=O)CSc2nc3ccccc3[nH]2)CC1 | / | 41* | -38 | 0
COc1ccc(C(=O)C(CN2CCOCC2)c2ccccc2)cc1F (configuration not stated) | 79* | 22 | -42 | 2
CN1c2ccccc2C(C)(C)C12CC(c1cccc(S(=O)(=O)N3CCCC3)c1)=NO2 (configuration not stated) | 2 | 54* | 5 | 2
Cc1c(C(=O)NCCSCc2ccccc2)cccc1[N+](=O)[O-] | / | / | / | -1
CNC(=O)COc1ncnc2sccc12 | -14 | 0 | -16 | 0
O=C(Cc1cccs1)NCCSc1c(-c2ccc(Cl)cc2)[nH]c2ccccc12 | 8 | 12 | -24 | 8.9*
